Assay outcomes from PubChem.
The list is not random: actives were taken first. Their share in the collection is about 2%.
dFosB act-1 – activators of delta FosB homodimer, primary screen, biochemical, fluorescence polarization, TAMRA-CDK5 oligo, single point; Protein FosB (Mus musculus), P13346; purified delta FosB; percent of positive-control signal above neutral wells; activation, % at 25 µM; 340,000 tested, 0.99% active; AID 493131, 2011;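 active = mean activation above about 17%, with every replicate also reaching it, limit read from the data, passing the limit was not always enough; inconclusive = only one of the two conditions met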
CAL PDZ FP-1 – CAL PDZ peptide-binding inhibitors, primary screen, biochemical, fluorescence polarization, Cer-tagged CAL PDZ, HTS; AID 504414, 2011; purified CAL PDZ, TMR-peptide fluorescence polarization, 1 h; 330,000 tested, 0.02% active; Golgi-associated PDZ and coiled-coil motif-containing protein (Homo sapiens), Q9HD26; inhibition, % at 20 µM;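 active = highest replicate inhibition of at least 40%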
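Material – purified CerCALP PDZ construct · Detection – FP readout, S and P plane fluorescence · Measure – percent inhibition from loss of millipolarization · Controls – unlabelled peptide for full inhibition, DMSO wells as neutral · Probe or stimulus – TMR-labelled reporter peptide T*-PRC34 bound in PDZ groove · Times – 1 h at RT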
NTR1 agonist – agonists of human NTR1, primary screen, imaging, U2OS cells, beta-arrestin-GFP, high content; Neurotensin receptor type 1 (Homo sapiens), P30989; NTR1-U2OS beta-arrestin-GFP spot imaging, agonist mode; activation, % at 20 µM; 330,000 tested, 0.17% active; AID 493036, 2011;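 active = activation at or above 40% of the spot to cytoplasm intensity ratio, with at least 20 cells analyzed; inconclusive = wells under 20 cells, flagged as cytotoxic or low count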
Target sequence (P30989 whole entry, looked up): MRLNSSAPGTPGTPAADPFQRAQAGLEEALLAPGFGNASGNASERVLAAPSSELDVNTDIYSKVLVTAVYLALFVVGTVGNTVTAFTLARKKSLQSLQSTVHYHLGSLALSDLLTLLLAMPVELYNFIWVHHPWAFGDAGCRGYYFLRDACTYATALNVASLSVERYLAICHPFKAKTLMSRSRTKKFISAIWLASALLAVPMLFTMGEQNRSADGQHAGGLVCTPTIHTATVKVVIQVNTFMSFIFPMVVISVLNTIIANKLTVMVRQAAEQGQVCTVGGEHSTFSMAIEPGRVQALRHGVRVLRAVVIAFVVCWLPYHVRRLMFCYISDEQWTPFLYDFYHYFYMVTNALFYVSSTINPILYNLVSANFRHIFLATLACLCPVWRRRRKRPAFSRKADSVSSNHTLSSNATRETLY
CAL PDZ FP-2 – untagged CAL PDZ binding inhibitors, primary screen, biochemical, fluorescence polarization, HTS | inhibition, % at 24.9 µM | AID 602252, 2012 | 300,000 tested, 0.92% active | Golgi-associated PDZ and coiled-coil motif-containing protein (Homo sapiens), Q9HD26 | purified CAL PDZ, TMR-peptide fluorescence polarization, 1 h;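 active = mean inhibition of at least 30% with at least half of replicates also reaching 30%; inconclusive = no clear call, values can overlap the other calls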
PKA-R1A activ – activators of PKA-R1A holoenzyme, primary screen, biochemical, fluorescence polarization, Cy5-IP20, bovine R1A, mouse PKAc | activation, % at 11.4 µM | cAMP-dependent protein kinase type I-alpha regulatory subunit (Bos taurus) + … | AID 504707, 2011 | 340,000 tested, 0.083% active | PKA-R1A dissociation; scaled: DMSO 0%, 113 µM cGMP 100%;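 active = percent activation above the mean of all tested compounds plus 3 SD, cut at about 19% in these data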;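 also: higher means more PKAc released from R1A so a rise in polarization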
PKA-R2B act – activators of PKA-R2B holoenzyme, primary screen, biochemical, fluorescence polarization, Cy5-IP20, human. 340,000 tested, 0.079% active. PKA-R2B holoenzyme dissociation; R2B truncated from residue 108, S112A mutant; 0% DMSO only, 100% 113 µM cGMP. cAMP-dependent protein kinase catalytic subunit beta (Homo sapiens) + cAMP-dependent …. activation, % at 11.4 µM;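 active = activation above a cutoff set at the mean over all compounds plus 3 SD, cut at about 18% in these data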;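 also: higher means more holoenzyme dissociation and a rise in polarization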
dFosB act-2 – activators of mouse delta FosB DNA binding, confirmation, biochemical, fluorescence polarization, TAMRA-CDK5 oligo, cherry-picked samples; shares compounds with dFosB act-1; purified delta FosB; normalised: neutral wells 0, positive control 100; activation, % at 24.9 µM; 2,400 tested, under 10 active; AID 588690, 2011;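 active = highest replicate activation at or above 34% and every replicate reaching that threshold; inconclusive = meets only one of the two criteria; inactive = meets neither criterion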;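 also: higher polarization means more probe DNA bound by delta FosB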
Each line names hits and unclear results; the compound was inactive in the other large screens (follow-up assays come after a bar, where shown).

Fc1ccc(N2CCN(C3=Nc4cccc5cccc3c45)CC2)cc1	dFosB act-1 22 | dFosB act-2 inactive
COc1ccc(NC(=O)COC(=O)c2c3c(nc4ccccc24)CCCC3)cc1	none
CCCOc1ccc(-c2csc3ncn(Cc4ccc(C(=O)O)cc4)c(=O)c23)cc1	dFosB act-1 24 (no result: CAL PDZ FP-2) | dFosB act-2 inactive
N=c1c(-c2nc3ccccc3[nH]2)cc(C(=O)c2ccco2)nn1-c1ccccc1	none
Cc1cc(=O)oc2cc(NC(=O)CCOc3ccccc3)ccc12	dFosB act-1 21 | dFosB act-2 inactive
O=C(CCc1nnc(C2(c3ccc(Cl)cc3)CCC2)o1)N1CCCC(O)C1 (centres undefined)	none
COCCn1c(SCC(=O)NC2(C#N)CCCCC2)nc2ccccc2c1=O	none
Cc1csc(NC(=O)COc2ccc3c(C)cc(=O)oc3c2)n1	dFosB act-1 54 (no result: CAL PDZ FP-1) | dFosB act-2 inactive
Cc1cccc(/C=N/NC(=O)c2ccc(NC(=O)c3ccc(Cl)cc3)cc2)n1	dFosB act-1 41.5 | dFosB act-2 inactive
Cc1ccc(NC(=O)c2nnn(-c3ccc4c(c3)OCCO4)c2N)cc1	none (no result: CAL PDZ FP-2)
CC(C)Oc1ccc(S(=O)(=O)N2CCOCC2)cc1NC(=O)CC1OC(=O)c2ccccc21 (centres undefined)	none
S=C(Nc1ccccc1Cl)NC1CCN(Cc2ccccc2)CC1	none
COc1ccc(CNC(=O)CCCCCNc2nc(=S)[nH]c3ccccc23)cc1	dFosB act-1 39 | dFosB act-2 inactive
COc1ccc(C2CC(c3ccccc3)=NN2c2ccc(S(N)(=O)=O)cc2)cc1 (centres undefined)	none
Cc1ccc([N+](=O)[O-])cc1-c1ccc(/C=C(\C#N)c2[nH]nc(N)c2C#N)o1	dFosB act-1 29 (no result: NTR1 agonist) | dFosB act-2 inactive
CCOC(=O)CCN1C(=O)c2ccccc2Sc2ncccc21	none
O=C(/C=C/c1cccnc1)c1ccc(NC(=O)c2cccc(Br)c2)cc1	dFosB act-1 46.5 | dFosB act-2 inactive
CCCCn1c(N)c(N(CCOC)C(=O)c2cc(S(=O)(=O)N3CCCCC3)ccc2C)c(=O)[nH]c1=O	none
COc1ccc2cc1Oc1ccc(cc1)C[C@H]1c3c(cc4c(c3Oc3cc5c(cc3OC)CCN(C)[C@@H]5C2)OCO4)CCN1C	none
N=c1oc2cc(O)ccc2cc1C(=O)Nc1ccc(Cl)cc1	dFosB act-1 27 | dFosB act-2 inactive
CN(C)c1ccc(C(CC(=O)c2ccccc2)C2CCCCC2=O)cc1 (centres undefined)	none
CCc1cccc(NC(=O)CC2Oc3ccccc3NC2=O)c1 (centres undefined)	dFosB act-1 21 | dFosB act-2 inactive
COc1ccccc1NC(=O)c1oc2ccccc2c1NC(=O)C1CC1	dFosB act-1 23.7 | dFosB act-2 inactive
CCC(C)c1ccccc1N1CC(C(=O)Nc2cccc(S(=O)(=O)N3CCOCC3)c2)CC1=O (centres undefined)	none
